{"source": "ChEMBL document CHEMBL5724801", "about": "“EUbOPEN Chemogenomics Library - Multiplex” (2024)", "system": "Fibroblast", "assay": "Multiplex assay against human fibroblast", "type": "toxicity, cell-based", "method_in_brief": "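Four dyes were applied at seeding to live cells: Hoechst33342, BioTracker Green Microtubule Cytoskeleton Dye, MitoTracker Red and Annexin V Alexa Fluor 680. Imaging after compound addition used a CQ1 microscope at 37°C and 5% CO2. CellPathfinder machine-learning gating then sorted cells into Hoechst high-intensity objects or normal cells, normal cells into healthy, pyknosed or fragmented nuclei, and pyknosed cells into mitotic or apoptotic, with tubulin, mitochondrial-mass and membrane-permeability phenotypes given as per cents of healthy-nucleus cells.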", "key": {"[1]": {"details": "12 h, 1 µM, compound concentration 1 uM"}, "[2]": {"details": "12 h, 10 µM, compound concentration 10 uM"}, "[3]": {"details": "24 h, 1 µM, compound concentration 1 uM"}, "[4]": {"details": "24 h, 10 µM, compound concentration 10 uM"}, "[5]": {"details": "48 h, 1 µM, compound concentration 1 uM"}, "[6]": {"details": "48 h, 10 µM, compound concentration 10 uM"}}, "note": "Where “and” joins values, the source holds several entries; their conditions need not be identical. Equal values may be shown once."}
{"smiles": "COc1cc(C(=O)N(CCCc2ccccc2)Cc2ccc(CC(=O)O)cc2)cc(OC)c1C", "values": [{"measurement": "Population Apoptotic (%)", "setting": "[1]", "result": "63% and 42%"}, {"measurement": "Population Fragmented Nuclei (%)", "setting": "[1]", "result": "14% and 37%"}, {"measurement": "Population Healthy Nuclei (%)", "setting": "[1]", "result": "73% and 45%"}, {"measurement": "Population Hoechst High Intensity Objects (%)", "setting": "[1]", "result": "2% and 4%"}, {"measurement": "Population Membrane Permeable-Phenotype (%)", "setting": "[1]", "result": "0% and 11%"}, {"measurement": "Population Mitochondria Different-Phenotype (%)", "setting": "[1]", "result": "0% and 5%"}, {"measurement": "Population Mitotic Cells (%)", "setting": "[1]", "result": "36% and 57%"}, {"measurement": "Population Normal (%)", "setting": "[1]", "result": "97% and 95%"}, {"measurement": "Population Pyknosed Nuclei (%)", "setting": "[1]", "result": "12% and 16%"}, {"measurement": "Population Tubulin-Different-Phenotype (%)", "setting": "[1]", "result": "15% and 36%"}, {"measurement": "Total Cell Count", "setting": "[1]", "result": "160 and 176"}, {"measurement": "Population Apoptotic (%)", "setting": "[2]", "result": "41% and 45%"}, {"measurement": "Population Fragmented Nuclei (%)", "setting": "[2]", "result": "16% and 25%"}, {"measurement": "Population Healthy Nuclei (%)", "setting": "[2]", "result": "70% and 61%"}, {"measurement": "Population Hoechst High Intensity Objects (%)", "setting": "[2]", "result": "2% and 4%"}, {"measurement": "Population Membrane Permeable-Phenotype (%)", "setting": "[2]", "result": "0% and 7%"}, {"measurement": "Population Mitochondria Different-Phenotype (%)", "setting": "[2]", "result": "5% and 4%"}, {"measurement": "Population Mitotic Cells (%)", "setting": "[2]", "result": "58% and 54%"}, {"measurement": "Population Normal (%)", "setting": "[2]", "result": "97% and 95%"}, {"measurement": "Population Pyknosed Nuclei (%)", "setting": "[2]", "result": "12% and 13%"}, {"measurement": "Population Tubulin-Different-Phenotype (%)", "setting": "[2]", "result": "28% and 47%"}, {"measurement": "Total Cell Count", "setting": "[2]", "result": "197 and 181"}, {"measurement": "Population Apoptotic (%)", "setting": "[3]", "result": "68% and 52%"}, {"measurement": "Population Healthy Nuclei (%)", "setting": "[3]", "result": "77% and 41%"}, {"measurement": "Population Hoechst High Intensity Objects (%)", "setting": "[3]", "result": "1% and 4%"}, {"measurement": "Population Membrane Permeable-Phenotype (%)", "setting": "[3]", "result": "0% and 1%"}, {"measurement": "Population Mitochondria Different-Phenotype (%)", "setting": "[3]", "result": "0% and 6%"}, {"measurement": "Population Mitotic Cells (%)", "setting": "[3]", "result": "31% and 48%"}, {"measurement": "Population Normal (%)", "setting": "[3]", "result": "98% and 95%"}, {"measurement": "Population Pyknosed Nuclei (%)", "setting": "[3]", "result": "10% and 13%"}, {"measurement": "Population Tubulin-Different-Phenotype (%)", "setting": "[3]", "result": "13% and 28%"}, {"measurement": "Total Cell Count", "setting": "[3]", "result": "156 and 189"}, {"measurement": "Population Apoptotic (%)", "setting": "[4]", "result": "55% and 40%"}, {"measurement": "Population Fragmented Nuclei (%)", "setting": "[4]", "result": "12% and 25%"}, {"measurement": "Population Healthy Nuclei (%)", "setting": "[4]", "result": "76% and 61%"}, {"measurement": "Population Hoechst High Intensity Objects (%)", "setting": "[4]", "result": "1% and 4%"}, {"measurement": "Population Membrane Permeable-Phenotype (%)", "setting": "[4]", "result": "1% and 5%"}, {"measurement": "Population Mitochondria Different-Phenotype (%)", "setting": "[4]", "result": "6% and 0%"}, {"measurement": "Population Mitotic Cells (%)", "setting": "[4]", "result": "45% and 59%"}, {"measurement": "Population Normal (%)", "setting": "[4]", "result": "98% and 96%"}, {"measurement": "Population Pyknosed Nuclei (%)", "setting": "[4]", "result": "10% and 13%"}, {"measurement": "Population Tubulin-Different-Phenotype (%)", "setting": "[4]", "result": "25% and 41%"}, {"measurement": "Total Cell Count", "setting": "[4]", "result": "192 and 175"}, {"measurement": "Population Apoptotic (%)", "setting": "[5]", "result": "90% and 52%"}, {"measurement": "Population Fragmented Nuclei (%)", "setting": "[5]", "result": "21% and 50%"}, {"measurement": "Population Healthy Nuclei (%)", "setting": "[5]", "result": "72% and 41%"}, {"measurement": "Population Hoechst High Intensity Objects (%)", "setting": "[5]", "result": "1% and 2%"}, {"measurement": "Population Membrane Permeable-Phenotype (%)", "setting": "[5]", "result": "0% and 3%"}, {"measurement": "Population Mitochondria Different-Phenotype (%)", "setting": "[5]", "result": "0% and 9%"}, {"measurement": "Population Normal (%)", "setting": "[5]", "result": "98% and 97%"}, {"measurement": "Population Pyknosed Nuclei (%)", "setting": "[5]", "result": "6% and 8%"}, {"measurement": "Population Tubulin-Different-Phenotype (%)", "setting": "[5]", "result": "17% and 40%"}, {"measurement": "Total Cell Count", "setting": "[5]", "result": "168 and 211"}, {"measurement": "Population Apoptotic (%)", "setting": "[6]", "result": "77% and 58%"}, {"measurement": "Population Fragmented Nuclei (%)", "setting": "[6]", "result": "25% and 38%"}, {"measurement": "Population Healthy Nuclei (%)", "setting": "[6]", "result": "65% and 54%"}, {"measurement": "Population Hoechst High Intensity Objects (%)", "setting": "[6]", "result": "2% and 5%"}, {"measurement": "Population Membrane Permeable-Phenotype (%)", "setting": "[6]", "result": "1% and 5%"}, {"measurement": "Population Mitochondria Different-Phenotype (%)", "setting": "[6]", "result": "5% and 3%"}, {"measurement": "Population Mitotic Cells (%)", "setting": "[6]", "result": "22% and 41%"}, {"measurement": "Population Normal (%)", "setting": "[6]", "result": "97% and 94%"}, {"measurement": "Population Pyknosed Nuclei (%)", "setting": "[6]", "result": "9% and 6%"}, {"measurement": "Population Tubulin-Different-Phenotype (%)", "setting": "[6]", "result": "32% and 46%"}, {"measurement": "Total Cell Count", "setting": "[6]", "result": "195 and 187"}]}
